Results published in publication PMC7452664 (International Journal for Parasitology: Drugs and Drug …, 2020).
“Also recorded” adds a separate entry of the source. Like-named read-outs stand apart in the source and are kept apart here.

Legend:
[1] = test system: P. falciparum 3D7 intraerythrocytic stage; assay: P. falciparum growth inhibition assay; type: cell-based, Plasmodium falciparum; conditions: for IC50: 3D7, 48 h, read-out: IC50 P. falciparum
In short: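 Sorbitol-synchronized 3D7 rings in RBCs at 3% hematocrit, 0.8% parasitemia. Exposed 48 h at 37 °C (5% CO2, 2% O2, 93% N2), in triplicate. Chloroquine 80 nM as reference. Parasitemia measured by flow cytometry after SYTO 11 staining, with uninfected and untreated infected controls. Values standardized to chloroquine; inhibition versus untreated; IC50 from sigmoidal variable-slope fit.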

[2] = test system: L. infantum promastigotes; assay: Anti-L. infantum promastigotes drug test; type: cell-based, Leishmania infantum; conditions: 48 h; for parasite-killing effect on promastigotes: data not shown
In short: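 Promastigotes from a 4-day culture, 1 × 10^5/well, exposed to increasing concentrations for 48 h at 26 °C. Amphotericin B 0.25 μM as positive control. Cells lysed (1% Triton X-100, 2.9% sodium citrate), then 5 mM p-nitrophenyl phosphate added for 2 h at 37 °C. Stopped with 1 N NaOH and read at OD 405 nm. Inhibition calculated versus untreated controls.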

[3] = test system: T. cruzi intracellular amastigotes; assay: Drug test on intracellular amastigotes of T. cruzi; type: cell-based, Trypanosoma cruzi; conditions: 72 h; for inhibition of T. cruzi amastigote numbers (highest reduction): concentration not given; for IC50: Trypanosoma cruzi, Vero; for antitrypanosomal activity on T. cruzi: data not shown
In short: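 Gamma-irradiated (2200 rad) Vero cells, 3.6 × 10^4/well, plated overnight at 37 °C, 5% CO2. […] Serial dilutions added for 72 h, in quadruplicate, with benznidazole 2 μM as control. Fluorescence read at Ex 544/Em 612 nm. Inhibition versus infected untreated wells; IC50 from sigmoidal variable-slope fit.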

[4] = test system: T. brucei brucei 427 strain, bloodstream stage; assay: Screening of drugs against T. brucei; type: cell-based, Trypanosoma brucei brucei; conditions: for IC50: Trypanosoma brucei
In short: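 Strain 427 bloodstream forms in HMI-9 were pelleted (900 g, 10 min) and seeded at 5 × 10^5/well in warm medium with serial dilutions, in triplicate. Suramin 100 μM as positive control. After 24 h, Alamar Blue added and incubated 4 h at 37 °C. Fluorescence read at Ex 530/Em 590 nm. Inhibition versus untreated; IC50 from sigmoidal variable-slope fit.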

[5] = test system: L. infantum intra-macrophage amastigotes; assay: Drug test on L. infantum intra-macrophage amastigotes; type: cell-based, Leishmania infantum; conditions: for decrease of number of intracellular amastigotes / reduction of percentage of infected macrophages: highest non-cytotoxic dose; for IC50: Leishmania infantum, U-937, 48 h, read-out: IC50 (parasite-killing activity, L. infantum intracellular amastigotes)
In short: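 U937 cells were PMA-differentiated (50 nM, 48 h) and infected with 6-day metacyclic promastigotes at 10:1 for 24 h, then washed. Infected cells (5 × 10^4) were treated for 48 h in chamber slides, in duplicate, at concentrations non-toxic to macrophages (MTT, 48 h). Meglumine antimoniate 273 μM as control. Methanol-fixed, Giemsa-stained; 200 cells counted for infected macrophages and amastigotes.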

[6] = test system: T. brucei; conditions: ref Barnard et al., 1993; cited from earlier work
[7] = ref Schaefer et al., 2012; cited from earlier work
[8] = ref Barnard et al., 1993; cited from earlier work
[9] = test system: L. mexicana promastigotes; conditions: concentrations as high as 0.5 mM; ref Turrens and Cazzulo, 1987; cited from earlier work
[10] = test system: BS forms of T.brucei; conditions: read-out: IC50 BS forms of T.brucei; ref Chambers et al., 2008; cited from earlier work
[11] = test system: T. cruzi epimastigotes; conditions: read-out: IC50 T. cruzi epimastigotes; ref Turrens, 1986; cited from earlier work
[12] = test system: T. brucei; conditions: read-out: IC50 T. brucei; different T. brucei strain; ref Barquilla et al., 2008; cited from earlier work
[13] = read-out: IC50 T. cruzi intracelular amastigotes
[14] = 24 h, read-out: IC50 T. brucei Bloodstream stage
[15] = 24 h, read-out: IC50 T. brucei brucei
[16] = read-out: IC50 T. cruzi amastigotes

Compound: O=CC[C@@H](O)[C@H](O)[C@H](O)CO [2DG, 2-deoxy-D-glucose]
- P. falciparum growth inhibition ([1]; 48 h): growth inhibition values close to those obtained by CQ
- parasite-killing effect on promastigotes ([2]; 0.2 mM): slight parasite-killing effect
- inhibition of T. cruzi amastigote numbers (highest reduction) [3]: 89.3%
- IC50 [3, 13]: 7270 ± 0.47 µM
- parasite-killing activity on T. brucei ([4]; 24 h): No parasite-killing activity was detected

Compound: O=C(O)C(=O)CBr [3BP, 3-bromopyruvic acid]
- P. falciparum growth inhibition ([1]; 48 h): slight effect on parasite growth inhibition; also recorded: no efficacy
- decrease of number of intracellular amastigotes ([5]; 75 μM, 48 h): 78.3%
- reduction of percentage of infected macrophages ([5]; 75 μM, 48 h): 48.4%
- IC50 [5]: 24.9 µM
- concentration inhibiting motility and growth of T. brucei [6]: 13.4 µM
- safety in rodents [7]: apparently being safe in rodents, where only a reduction in body weight was recorded
- parasite-killing effect on promastigotes ([2]; 37 μM): slight parasite-killing effect
- antitrypanosomal activity on T. cruzi [3]: did not show consistent antitrypanosomal activity; also recorded: no efficacy
- toxicity in humans [8]: toxicity in humans
- parasite-killing activity on T. brucei ([4]; 24 h, concentration not given): 93.2%
- IC50 [4, 14]: 76.6 µM
- IC50 [4, 15]: 76.6 µM

Compound: C[C@@H]1[C@H](O)[C@@H](C)/C=C/C=C/C=C/C=C/C=C/C=C/C=C/[C@H](O[C@@H]2O[C@H](C)[C@@H](O)[C@H](N)[C@@H]2O)C[C@@H]2O[C@](O)(C[C@@H](O)C[C@@H](O)[C@H](O)CC[C@@H](O)C[C@@H](O)CC(=O)O[C@H]1C)C[C@H](O)[C@H]2C(=O)O [AmB, amphotericyn B]
- survival rate of L. infantum promastigotes ([2]; 0.25 μM): 36%

Compound: CCN(CC)CCCC(C)Nc1ccnc2cc(Cl)ccc12 (stereo not drawn) [CQ, chloroquine]
- inhibition at 0.08 µM ([1]; Plasmodium falciparum, 3D7, read-out: parasite growth inhibition): > 90%

Compound: O=C(O)C(Cl)Cl [DCA, dichloroacetic acid]
- P. falciparum growth inhibition ([1]; 48 h): growth inhibition values close to those obtained by CQ
- decrease of number of intracellular amastigotes ([5]; 25 mM, 48 h): 90.7%
- reduction of percentage of infected macrophages ([5]; 25 mM, 48 h): 74.4%
- IC50 [5]: 632 µM
- effect on L. infantum promastigote survival [2]: did not detectably impair
- IC50 [3, 16]: 25800 µM
- IC50 [3, 13]: 25800 ± 59 µM
- inhibition of T. cruzi amastigotes, highest value ([3]; high concentrations (up to 100 mM)): 74.1%
- concentration achieving complete clearance of cultured T. brucei brucei ([4]; 24 h): 12.5 mM
- IC50 [4, 14]: 1240 µM

Compound: O=C(O)c1nn(Cc2ccc(Cl)cc2Cl)c2ccccc12 [LND, lonidamine]
- effect on L. mexicana promastigotes [9]: only a leishmaniostatic effect was observed
- concentration of peak antimalarial activity ([1]; 48 h): 300 µM
- IC50 ([1]; Plasmodium falciparum): 209 µM
- effect on L. infantum promastigote survival [2]: did not detectably impair; also recorded: no effect was detected
- inhibition of T. cruzi amastigote numbers (highest reduction) [3]: 99.4%
- IC50 [3, 16]: 82.4 µM
- IC50 [3, 13]: 82.4 µM
- IC50 [10]: 50 µM
- IC50 [11]: 80 µM
- parasite-killing activity on T. brucei ([4]; 24 h, concentration not given): 97.7%
- IC50 [4, 14]: 26.8 µM
- IC50 [4, 15]: 26.8 µM

Compound: CN(C)C(=N)N=C(N)N [MET, metformin]
- P. falciparum growth inhibition ([1]; 48 h): growth inhibition values close to those obtained by CQ
- effect on L. infantum promastigote survival [2]: did not detectably impair
- IC50 [3, 16]: 18500 µM
- IC50 [3, 13]: 18500 ± 18 µM
- parasite elimination, T. brucei ([4]; 20 mM, 24 h): 57%
- IC50 [4, 14]: 17300 ± 15 µM

Compound: CO[C@H]1C[C@@H]2CC[C@@H](C)[C@@](O)(O2)C(=O)C(=O)N2CCCC[C@H]2C(=O)O[C@H]([C@H](C)C[C@@H]2CC[C@@H](O)[C@H](OC)C2)CC(=O)[C@H](C)/C=C(\C)[C@@H](O)[C@@H](OC)C(=O)[C@H](C)C[C@H](C)/C=C/C=C/C=C/1C [SIR, sirolimus]
- P. falciparum growth inhibition ([1]; 48 h): growth inhibition values close to those obtained by CQ
- IC50 ([1]; Plasmodium falciparum): ~2.5 µM
- effect on parasite burden and infected macrophages ([5]; 10 μM, data not shown): modest increase of the parasite burden and number of infected macrophages
- anti-parasitic effect on L. infantum intra-macrophage amastigotes ([5]; 48 h, data not shown): did not show any parasiticidal effect; also recorded: increase of parasite load
- effect on L. infantum promastigote survival [2]: did not detectably impair
- antitrypanosomal activity on T. cruzi [3]: did not show consistent antitrypanosomal activity; also recorded: did not affect the viability
- IC50 [12]: 0.152 µM
- concentration achieving complete clearance of cultured T. brucei brucei ([4]; 24 h): 0.00685 mM
- IC50 [4, 14]: 2.14 µM

Compound: Cc1ccc(C(=O)Nc2ccc(S(=O)(=O)O)c3cc(S(=O)(=O)O)cc(S(=O)(=O)O)c23)cc1NC(=O)c1cccc(NC(=O)Nc2cccc(C(=O)Nc3cc(C(=O)Nc4ccc(S(=O)(=O)O)c5cc(S(=O)(=O)O)cc(S(=O)(=O)O)c45)ccc3C)c2)c1 [SUR, suramin]
- parasite clearance, T. brucei ([4]; 100 μM, control drug): 96%
